The source made the active and inactive calls. No cut-off for these calls is given here.
How the values were obtained:
Mus musculus [1] = assay: Anticonvulsant activity in maximal electroshock induced seizure TO mouse model assessed as suppression of tonic hind limb extension at 10 mg/kg, ip pretreated for 30 to 45 mins followed by maximal electroshock induction; format: functional, organism-based
Histamine H3 receptor = Histamine H3 receptor (Homo sapiens, UniProt Q9Y5N1); assay: Displacement of [3H]Nalpha-methylhistamine from recombinant human H3 receptor expressed in HEK293 cells after 90 mins by liquid scintillation counting method; format: cell-based
Method in brief: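 Thawed, homogenized membranes from HEK-293 cells stably expressing full-length human H3R, incubated 90 min at RT with shaking with 2 nM [3H]Nα-methylhistamine (KD 3.08 nM) and 5–11 concentrations (0.01 nM–10 µM). Nonspecific binding with pitolisant 10 µM. GF/B filtration (0.3% PEI), ice-cold water washes, scintillation counting. Ki by Cheng-Prusoff; mean (95% CI), ≥3 experiments in at least duplicate.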

Cavia porcellus [2] = species on record: Cavia porcellus; assay: Agonist activity at muscarinic receptor in guinea pig ileum assessed as induction of ileum contraction measured after 15 mins
[3] = biological target: Histamine H1 receptor (Cavia porcellus) (UniProt P31389); assay: Competitive antagonist activity at H1 receptor in guinea pig ileum assessed as inhibition of histamine-induced ileum contraction measured after 15 mins
Method in brief: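 Ileum from male guinea pigs cut into 2 cm segments in Krebs at 37°C, pH 7.4, O2/CO2 19:1, 0.5 g resting tension, equilibrated 60 min. Cumulative histamine curve (10 nM–10 µM), then 15 min with one antagonist concentration per tissue and a repeat curve. Responses are % of first-curve max. pA2 comes from Schild analysis if slope ≈1, otherwise pKB from concentration ratio; 4–8 repeats.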

Cavia porcellus [4] = species on record: Cavia porcellus; assay: (§1) Antagonist activity at muscarinic receptor in guinea pig ileum assessed as carbachol-induced ileum contraction measured after 15 mins
Method in brief: (§2)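 Male guinea-pig ileum (300-400 g), 2 cm segments in Krebs solution at 37°C, pH 7.4, O2/CO2 19:1, 0.5 g resting tension, 60 min equilibration. Cumulative agonist curves were run with histamine (10 nM–10 µM; H1) or carbachol (3 nM–3 µM; muscarinic), then repeated after 15 min with one antagonist concentration per tissue. Responses were taken as % of first-curve Emax, with pA2 from Schild analysis or pKB from the concentration ratio.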

Rattus norvegicus [5] = assay: Reversal of RAMH-induced dipsogenia in ip dosed Krf:(WI) WU rat assessed as inhibition of drinking response pretreated for 30 mins followed by RAMH stimulation for 20 mins measured for 30 mins; format: functional
Method in brief: (§3)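 Male Wistar Krf:(WI) WU rats (<250 g), 6–8 per group. Compound, pitolisant or vehicle (1% Tween 80) given i.p. 30 min before RAMH 10 mg/kg i.p. Water intake measured for 30 min, starting 20 min after RAMH. Inhibition = 100 − (individual intake / RAMH-group intake) × 100. ED50 by log-probit with 95% CL; one-way ANOVA with Dunnett.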

[6] = biological target: Histamine H1 receptor (Cavia porcellus) (UniProt P31389); assay: Antagonist activity at H1 receptor in guinea pig ileum assessed as inhibition of histamine-induced ileum contraction measured after 15 mins; method in brief: as §2
[7] = Drug metabolism in human liver microsomes after 2 hrs by UPLC analysis; format: ADME, microsome; settings: read-out: Drug metabolism
Method in brief: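 Incubation with human liver microsomes for 120 min; reaction mixture analysed by UPLC-MS, with MS fragmentation used to identify metabolites. In silico site-of-metabolism prediction run alongside.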

Mus musculus [8] = assay: Anticonvulsant activity in ip dosed maximal electroshock induced seizure TO mouse model assessed as suppression of tonic hind limb extension pretreated for 30 to 45 mins followed by maximal electroshock induction; format: functional, organism-based
[9] = biological target: Histamine H1 receptor (Cavia porcellus) (UniProt P31389); assay: Agonist activity at H1 receptor in guinea pig ileum assessed as induction of ileum contraction measured after 15 mins
Mus musculus [10] = assay: Reversal of scopolamine-induced memory deficit in Albino Swiss CD-1 mouse assessed as increase in step through latency time at 2.5 to 30 mg/kg, ip treated for 1 hr prior to testing followed by scopolamine challenge measured after 30 mins by passive avoidance test; format: functional, organism-based
Mus musculus [11] = assay: Reversal of scopolamine-induced memory deficit in Albino Swiss CD-1 mouse assessed as increase in step through latency time at 2.5 to 30 mg/kg, ip treated for 1 hr before training followed by scopolamine challenge 30 mins before training measured 24 hrs after training trial by passive avoidance test; format: functional, organism-based
Mus musculus [12] = assay: Toxicity in TO mouse model assessed as mortality at 10 mg/kg, ip; format: organism-based; settings: in vivo
[13] = as §1; settings: Cavia porcellus, 0.25 h; read-out: pA2 (converted); method in brief: as §2
Histamine H4 receptor = Histamine H4 receptor (Homo sapiens, UniProt Q9H3N8); assay: Inhibition of human H4 receptor
Rattus norvegicus [14] = assay: Reversal of RAMH-induced dipsogenia in Krf:(WI) WU rat assessed as inhibition of drinking response at 1.25 mg/kg, ip pretreated for 30 mins followed by RAMH stimulation for 20 mins measured for 30 mins relative to control; format: functional; method in brief: as §3

Chain of Histamine H1 receptor (Cavia porcellus) (P31389 whole entry): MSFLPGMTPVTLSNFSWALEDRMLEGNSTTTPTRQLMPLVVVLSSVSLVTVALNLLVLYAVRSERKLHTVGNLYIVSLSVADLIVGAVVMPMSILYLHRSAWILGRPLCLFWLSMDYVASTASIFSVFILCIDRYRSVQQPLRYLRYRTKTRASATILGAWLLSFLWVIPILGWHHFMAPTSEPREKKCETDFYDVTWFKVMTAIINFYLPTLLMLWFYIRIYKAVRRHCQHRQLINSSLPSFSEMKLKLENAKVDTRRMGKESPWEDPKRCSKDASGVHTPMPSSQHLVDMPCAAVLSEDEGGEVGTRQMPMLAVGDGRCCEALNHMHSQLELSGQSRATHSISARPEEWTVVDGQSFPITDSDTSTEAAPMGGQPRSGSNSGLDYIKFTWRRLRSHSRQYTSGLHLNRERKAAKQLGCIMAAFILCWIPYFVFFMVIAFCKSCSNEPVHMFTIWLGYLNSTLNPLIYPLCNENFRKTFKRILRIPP
Chain of Histamine H3 receptor (Q9Y5N1 whole entry): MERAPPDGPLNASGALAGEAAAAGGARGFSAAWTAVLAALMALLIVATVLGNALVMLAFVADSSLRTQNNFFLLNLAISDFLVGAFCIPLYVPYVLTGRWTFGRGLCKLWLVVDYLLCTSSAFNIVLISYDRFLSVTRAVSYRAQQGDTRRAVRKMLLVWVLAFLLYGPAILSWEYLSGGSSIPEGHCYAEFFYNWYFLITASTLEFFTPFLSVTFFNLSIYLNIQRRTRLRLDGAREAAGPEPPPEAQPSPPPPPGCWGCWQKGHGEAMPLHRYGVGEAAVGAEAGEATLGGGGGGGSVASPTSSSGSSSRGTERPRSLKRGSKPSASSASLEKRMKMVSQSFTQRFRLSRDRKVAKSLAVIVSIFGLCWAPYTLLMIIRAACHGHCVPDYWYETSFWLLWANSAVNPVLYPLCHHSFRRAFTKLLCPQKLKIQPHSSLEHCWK
Chain of Histamine H4 receptor (Q9H3N8 whole entry): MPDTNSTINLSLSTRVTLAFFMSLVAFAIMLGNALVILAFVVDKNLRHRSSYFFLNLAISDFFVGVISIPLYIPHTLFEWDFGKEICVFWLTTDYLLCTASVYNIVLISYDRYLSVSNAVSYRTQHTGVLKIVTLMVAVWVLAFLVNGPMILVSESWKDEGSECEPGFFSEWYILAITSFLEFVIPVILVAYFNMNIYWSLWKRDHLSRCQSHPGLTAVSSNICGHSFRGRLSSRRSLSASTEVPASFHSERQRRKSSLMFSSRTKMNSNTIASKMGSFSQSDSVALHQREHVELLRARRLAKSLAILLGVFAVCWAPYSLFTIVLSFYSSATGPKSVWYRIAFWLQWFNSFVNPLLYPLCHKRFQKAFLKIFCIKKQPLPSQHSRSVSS

Compound | Ki (Histamine H3 receptor) [µM] | further results
CCC(C)(C)c1ccc(OCCCN2CCN(c3ccncc3)CC2)cc1 | 0.0306 | Activity (Mus musculus [1]): Active
CCC(C)(C)c1ccc(OCCCCN2CCN(c3cccnc3)CC2)cc1 | > 10 | –
CC(C)(C)c1ccc(OCCCCN2CCN(C(=O)C3CCCO3)CC2)cc1 (stereo not given) | > 10 | –
CCC(C)(C)c1ccc(OCCCCN2CCN(c3ncccn3)CC2)cc1 | 2.26 | –
CC(C)(C)c1ccc(OCCCCN2CCN(c3ccncc3)CC2)cc1 | 0.0378 | Activity (Cavia porcellus [2]): inactive; pKb [3]: 6.15; inhibition (Cavia porcellus [4]): Dose-dependent effect; pKb (Cavia porcellus [4]): 6.39; ED50 (Rattus norvegicus [5]): 10.7 mg/kg; inhibition (Rattus norvegicus [5]): Dose-dependent effect; inhibition [6]: Dose-dependent effect; metabolised at 2 h [7]: 30%; Activity (Mus musculus [8]): Dose-dependent effect; Activity [9]: inactive; Activity (Mus musculus [10]): inactive; Activity (Mus musculus [11]): Active
CCC(C)(C)c1ccc(OCCCN2CCN(c3ncccn3)CC2)cc1 | 5.41 | –
CC(C)(C)c1ccc(OCCCCN2CCN(c3cnccn3)CC2)cc1 | 5.48 | –
CC(C)(C)c1ccc(OCCCN2CCN(C(=O)C3CCCO3)CC2)cc1 (stereo not given) | > 10 | –
CC(C)(C)c1ccc(OCCCN2CCN(c3ccccn3)CC2)cc1 | > 10 | –
CC(C)(C)c1ccc(OCCCN2CCN(c3cccnc3)CC2)cc1 | 8.16 | –
CC(C)(C)c1ccc(OCCCN2CCCCC2)cc1 | 0.022 | –
CC(C)(C)c1ccc(OCCCCN2CCN(c3ncccn3)CC2)cc1 | 0.883 | –
O=C1NC(=O)C(c2ccccc2)(c2ccccc2)N1 [PHENYTOIN] | – | Activity (Mus musculus [1]): Active; Activity (Mus musculus [12]): Non-Toxic
CCC(C)(C)c1ccc(OCCCCN2CCN(c3ccncc3)CC2)cc1 | 0.12 | Activity (Mus musculus [1]): Active
CN1[C@@H]2CC[C@H]1C[C@@H](OC(=O)C(CO)c1ccccc1)C2 (stereo not given in full) [ATROPINE] | – | Kb [13]: 0.00104 µM
Clc1ccc(CCCOCCCN2CCCCC2)cc1 [PITOLISANT] | – | Ki (Histamine H4 receptor): > 100 µM; inhibition in vivo at 1.25 mg/kg (Rattus norvegicus [14]): 87.4%
CC(C)(C)c1ccc(OCCCCN2CCN(c3ccccn3)CC2)cc1 | 2.96 | –
CCC(C)(C)c1ccc(OCCCN2CCN(c3ccccn3)CC2)cc1 | 5.2 | –
CC(C)(C)c1ccc(OCCCN2CCN(c3ccncc3)CC2)cc1 | 0.016 | Activity (Mus musculus [1]): Active
CC(C)(C)c1ccc(OCCCN2CCN(c3cnccn3)CC2)cc1 | 8.74 | –
CCC(C)(C)c1ccc(OCCCCN2CCN(c3ccccn3)CC2)cc1 | 0.482 | –
CCC(C)(C)c1ccc(OCCCN2CCN(C(=O)C3CCCO3)CC2)cc1 (stereo not given) | > 10 | –
CCC(C)(C)c1ccc(OCCCN2CCN(c3cnccn3)CC2)cc1 | 6.21 | –
CC(C)(C)c1ccc(OCCCCN2CCN(c3cccnc3)CC2)cc1 | 3.42 | –
CC(C)(C)c1ccc(OCCCN2CCN(c3ncccn3)CC2)cc1 | 3.83 | –
CCC(C)(C)c1ccc(OCCCCN2CCN(C(=O)C3CCCO3)CC2)cc1 (stereo not given) | > 10 | –
CCC(C)(C)c1ccc(OCCCN2CCN(c3cccnc3)CC2)cc1 | 3.65 | –
CCC(C)(C)c1ccc(OCCCCN2CCN(c3cnccn3)CC2)cc1 | 0.683 | –

From ChEMBL document CHEMBL4152242, “Synthesis and biological activity of novel tert-butyl and tert-pentylphenoxyalkyl piperazine derivatives as histamine H3R ligands” (Eur J Med Chem, 2018)
